This note sets out measurements from ChEMBL document CHEMBL5360548, “Fatty acids as molecular carriers in cleavable antifungal conjugates” (Eur J Med Chem, 2023).

Data set [1] can be described thus: Induction of hemolysis in human RBC incubated for 30 mins by absorbance based microplate reader analysis. Type of data set: toxicity, cell-based, Erythrocyte. The conditions noted are these: human red blood cells (erythrocytes). The essentials: (§1)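 Human erythrocytes at 2 × 10^7 cells mL-1 in saline, exposed to two-fold dilutions from DMSO stocks (final 200–0.4 µg mL-1), 37 °C, 30 min, then centrifuged. Hemoglobin in supernatant read at A540. Percent hemolysis scaled between DMSO (0%) and Triton X-100 (100%) controls. EH50 interpolated as the concentration giving 50% of the positive-control A540.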

Data set [2] has as its system Pichia kudriavzevii. The data set can be described thus: Antifungal activity Candida krusei DSM 6128 by two-fold dilution method. Type of data set: functional. An outline of the steps: (§2)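 Serial two-fold broth microdilution MIC per CLSI M27-A3, in RPMI-1640 without bicarbonate, with L-glutamine, 2% glucose and 3.45% MOPS, pH 7.0. Conjugates tested at 512–1 µg mL-1, 5-FC at 64–0.125 µg mL-1. Strains maintained at 30 °C in YPD medium and stored on YPD agar.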

Data set [3] has as its system Nakaseomyces glabratus. The data set can be described thus: Antifungal activity Candida glabrata DSM 11226 by two-fold dilution method. Type of data set: functional. The essentials: as §2
The subject of data set [4] is Candida parapsilosis. The data set can be described thus: Antifungal activity Candida parapsilosis DSM 5784 by two-fold dilution method. Type of data set: functional. The conditions noted are these: Lodderomyces parapsilosis. The essentials: as §2
Data set [5] deals with Debaryomyces hansenii. The data set can be described thus: Antifungal activity Candida famata DSM 3428 by two-fold dilution method. Type of data set: functional. The essentials:
as §2

The subject of data set [6] is Kluyveromyces marxianus. The data set can be described thus: Antifungal activity Candida pseudotropicalis KKP 324 by two-fold dilution method. Type of data set: functional. An outline of the steps:
as §2

Data set [7] relates to Candida albicans. The data set can be described thus: Antifungal activity Candida albicans ATCC 10231 by two-fold dilution method. Type of data set: functional. An outline of the steps: as §2
Data set [8] can be described thus: Induction of hemolysis in human RBC at upto 200 ug/ml incubated for 30 mins by absorbance based microplate reader analysis relative to control. Type of data set: toxicity, cell-based, Erythrocyte. The following applies: human red blood cells (erythrocytes), up to 200 µg/mL. The essentials: as §1
For data set [9], the system named is Diutina rugosa. The data set can be described thus: Antifungal activity Candida rugosa DSM 2031 by two-fold dilution method. Type of data set: functional. The essentials: as §2
Data set [10] relates to Meyerozyma guilliermondii. The data set can be described thus: Antifungal activity Candida guilliermondii DSM 11947 by two-fold dilution method. Type of data set: functional. The essentials:
as §2

Data set [11] relates to Candida albicans. The data set can be described thus: Antifungal activity Candida albicans ATCC 10231 at 512 ug/ml by two-fold dilution method. Type of data set: functional, organism-based. The conditions noted are these: dose 512.0 µg/ml. The essentials: as §2
Data set [12] is described as follows: Drug uptake in Candida glabrata cells assessed as increase in number of cells emitting green fluorescence measured after 10 to 30 mins by fluorescence based analysis. Type of data set: ADME, cell-based. The conditions noted are these: nakaseomyces glabratus; time 10-30 min. The essentials:
(§3)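 Candida from overnight YPD culture were washed, grown in RPMI-1640 at 30 °C with shaking from OD660 0.1 to 0.3, then resuspended in PBS to OD660 0.2. Fluorescent conjugate added to 50 µg mL-1 final and incubated at 30 °C, 150 rpm. Samples taken over time, washed 4× in PBS, imaged by confocal microscopy (ex 438, em 527 nm).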

Data set [13] can be described thus: Drug localization in cytoplasm of Candida cells measured after 1 hr by confocal microscopy based analysis. Type of data set: ADME, cell-based. The essentials: as §3

Values after ≈ are worked out from the molar mass of the structure shown. Active and inactive are the calls of the source. No cut-off for these calls is given here.

`C[C@@H]1[C@H](O)[C@@H](C)/C=C/C=C/C=C/C=C/C=C/C=C/C=C/[C@H](O[C@@H]2O[C@H](C)[C@@H](O)[C@H](N)[C@@H]2O)C[C@@H]2O[C@](O)(C[C@@H](O)C[C@@H](O)[C@H](O)CC[C@@H](O)C[C@@H](O)CC(=O)O[C@H]1C)C[C@H](O)[C@H]2C(=O)O` [AMPHOTERICIN B] returned a 50% haemolytic concentration (HC50) at 0.5 h in [1] of 3.46 µg/mL.

As to `CCCCCCCCCC(=O)Oc1cc(C)cc(C)c1C(C)(C)CC(=O)Oc1ncc(F)c(N)n1`, the MIC in data set [2] came out at 256 mg/L (≈ 525 µM); in data set [3], 4 mg/L (≈ 8.2 µM); in data set [4] it was 4 mg/L (≈ 8.2 µM); in [5] it was 8 mg/L (≈ 16.4 µM); in data set [6], 32 mg/L (≈ 65.6 µM); in [7] it was 8 mg/L (≈ 16.4 µM). The minimum inhibitory concentration (MIC) in data set [9] amounted to 16 mg/L (≈ 32.8 µM); in data set [10], 8 mg/L (≈ 16.4 µM). For the same molecule, in [8], the hemolysis at 0.5 h is less than 5%.

Regarding `CC(=O)Oc1cc(C)cc(C)c1C(C)(C)CC(=O)Oc1ncc(F)c(N)n1`, the MIC was greater than 512 mg/L in data set [2]; 8 mg/L (≈ 21.3 µM) in [3]; 4 mg/L (≈ 10.7 µM) in data set [4]; 8 mg/L (≈ 21.3 µM) in data set [5]; 64 mg/L (≈ 170 µM) in data set [6]; 16 mg/L (≈ 42.6 µM) in data set [7]. Besides, the minimal inhibitory concentration (MIC) in data set [9] worked out at 32 mg/L (≈ 85.2 µM); in [10], 16 mg/L (≈ 42.6 µM). Further, in [8], the hemolysis at 0.5 h was less than 5%.

Turning to `CCCCN1C(=O)c2cccc3c(NCCNC(=O)CC(C)(C)c4c(C)cc(C)cc4OC(C)=O)ccc(c23)C1=O`, in data set [11], the result was inactive.

As to `CCCCCCCC(=O)Oc1cc(C)cc(C)c1C(C)(C)CC(=O)NCCNc1ccc2c3c(cccc13)C(=O)N(CCCC)C2=O`, the Drug uptake entry in data set [12] and in data set [13] was “Active” throughout. Besides, the outcome in data set [11] was inactive.

For `CCCCCCCCCCCC(=O)Oc1cc(C)cc(C)c1C(C)(C)CC(=O)NCCNc1ccc2c3c(cccc13)C(=O)N(CCCC)C2=O`, the result in [11] was inactive.

With `CCCCCCCCCCCCCCCCCC(=O)Oc1cc(C)cc(C)c1C(C)(C)CC(=O)NCCNc1ccc2c3c(cccc13)C(=O)N(CCCC)C2=O`, the result in data set [11] was inactive.

Turning to `CCCCCCCCCCCCCC(=O)Oc1cc(C)cc(C)c1C(C)(C)CC(=O)NCCNc1ccc2c3c(cccc13)C(=O)N(CCCC)C2=O`, the outcome in data set [11] was inactive.

`CCCCCCCCCC(=O)Oc1cc(C)cc(C)c1C(C)(C)CC(=O)NCCNc1ccc2c3c(cccc13)C(=O)N(CCCC)C2=O`: in data set [11], the result was inactive.

`CCCCCCCCCCCCCCCC(=O)Oc1cc(C)cc(C)c1C(C)(C)CC(=O)NCCNc1ccc2c3c(cccc13)C(=O)N(CCCC)C2=O`: the result in data set [11] was inactive.

In the case of `Nc1nc(=O)[nH]cc1F` [FLUCYTOSINE], the minimal inhibitory concentration (MIC) in [2] is greater than 512 mg/L; in data set [3], 0.5 mg/L (≈ 3.87 µM); in [4] it was 2 mg/L (≈ 15.5 µM); in [5], 1 mg/L (≈ 7.75 µM); in data set [6], 1 mg/L (≈ 7.75 µM); in data set [7] it was 1 mg/L (≈ 7.75 µM). The MIC in data set [9] was found to be 2 mg/L (≈ 15.5 µM); in [10], 0.5 mg/L (≈ 3.87 µM).

For `CCCCCCCCCCCC(=O)Oc1cc(C)cc(C)c1C(C)(C)CC(=O)Oc1ncc(F)c(N)n1`, the minimal inhibitory concentration (MIC) in [2] came out at 256 mg/L (≈ 496 µM); in [3] it was 4 mg/L (≈ 7.76 µM); in [4], 4 mg/L (≈ 7.76 µM); in data set [5] it was 4 mg/L (≈ 7.76 µM); in data set [6], 64 mg/L (≈ 124 µM); in data set [7], 8 mg/L (≈ 15.5 µM). The minimum inhibitory concentration (MIC) amounted to 16 mg/L (≈ 31 µM) in data set [9] and 8 mg/L (≈ 15.5 µM) in [10]. Also, the hemolysis at 0.5 h in data set [8] was less than 5%.

In the case of `CCCCCCCC(=O)Oc1cc(C)cc(C)c1C(C)(C)CC(=O)Oc1ncc(F)c(N)n1`, the MIC in data set [2] was 128 mg/L (≈ 279 µM); in data set [3] it was 2 mg/L (≈ 4.35 µM); in data set [4], 4 mg/L (≈ 8.7 µM); in data set [5], 4 mg/L (≈ 8.7 µM); in data set [6], 32 mg/L (≈ 69.6 µM); in [7] it was 8 mg/L (≈ 17.4 µM). Moreover, the minimal inhibitory concentration (MIC) in data set [9] is 16 mg/L (≈ 34.8 µM); in data set [10] it was 8 mg/L (≈ 17.4 µM). In data set [8], this molecule had a hemolysis at 0.5 h of less than 5%.

For `CCCCCCCCCCCCCC(=O)Oc1cc(C)cc(C)c1C(C)(C)CC(=O)Oc1ncc(F)c(N)n1`, the MIC was 512 mg/L (≈ 942 µM) in data set [2]; 2 mg/L (≈ 3.68 µM) in [3]; 4 mg/L (≈ 7.36 µM) in data set [4]; 4 mg/L (≈ 7.36 µM) in [5]; 32 mg/L (≈ 58.9 µM) in data set [6]; 4 mg/L (≈ 7.36 µM) in data set [7]. Also, the MIC in data set [9] is 16 mg/L (≈ 29.4 µM); in data set [10] it was 8 mg/L (≈ 14.7 µM). In [8], this molecule registered a hemolysis at 0.5 h of less than 5%.

Take `CCCCCCCCCCCCCCCC(=O)Oc1cc(C)cc(C)c1C(C)(C)CC(=O)Oc1ncc(F)c(N)n1`: the minimal inhibitory concentration (MIC) in [2] was greater than 512 mg/L; in data set [3], 8 mg/L (≈ 14 µM); in data set [4] it was 8 mg/L (≈ 14 µM); in data set [5], 16 mg/L (≈ 28 µM); in data set [6] it was 128 mg/L (≈ 224 µM); in [7] it was 16 mg/L (≈ 28 µM). Further, the values for the MIC in data set [9] and in data set [10] were 64 mg/L (≈ 112 µM) and 32 mg/L (≈ 56 µM), respectively. Further, the hemolysis at 0.5 h in [8] was less than 5%.

For `CCCCCCCCCCCCCCCCCC(=O)Oc1cc(C)cc(C)c1C(C)(C)CC(=O)Oc1ncc(F)c(N)n1`, the MIC is greater than 512 mg/L in data set [2]; 32 mg/L (≈ 53.3 µM) in [3]; 128 mg/L (≈ 213 µM) in [4]; 256 mg/L (≈ 427 µM) in [5]; 512 mg/L (≈ 854 µM) in data set [6]; 128 mg/L (≈ 213 µM) in data set [7]. The values for the minimal inhibitory concentration (MIC) in data set [9] and in data set [10] were greater than 512 mg/L and 256 mg/L (≈ 427 µM), respectively. Moreover, the hemolysis at 0.5 h in [8] was less than 5%.

The HC50 is the concentration giving 50% haemolysis. For orientation: MIC means the least concentration at which growth counts as inhibited. A high value points to a need for much substance.
